pIC50: −log10 of the molar value. Active and inactive are the calls of the source. The calls are words filed in the database; no cut-off is given here.
Columns and labels:
[1] = tested on: PC-3; assay: Selectivity index, ratio of IC50 for mouse NIH/3T3 cells to IC50 for human PC3 cells; assay type: functional
How it was run: (§1)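 Index is the IC50 in normal NIH3T3 cells divided by the IC50 in each cancer line. […] HCPT and adriamycin were used as positive controls.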

[2] = tested on: A-375; assay: Selectivity index, ratio of IC50 for mouse NIH/3T3 cells to IC50 for human A375 cells; assay type: functional; how it was run: as §1
[3] = tested on: Bcap37; assay: Selectivity index, ratio of IC50 for mouse NIH/3T3 cells to IC50 for human Bcap37 cells; assay type: functional; how it was run: as §1
[4] = (§2) Cytotoxicity against human PC3 cells after 72 hrs by MTT assay; assay type: functional, cell-based; conditions: PC-3, 72 h
How it was run: (§3)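 Cells trypsinized at 80-90% confluence, seeded at 2×10^3/well overnight, then given compounds (DMSO stocks diluted in medium) at various concentrations for 72 h at 37 °C. Controls: 0.1% DMSO negative, adriamycin positive. MTT (5 mg/ml) added for 4 h, formazan dissolved in SDS 12 h, A595 read. IC50 from dose-response curves.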

[5] = tested on: PC-3; assay: as §2; assay type: functional, cell-based; how it was run: as §3
[6] = tested on: MCF7; assay: Cytotoxicity against human MCF7 cells after 72 hrs by MTT assay; assay type: functional, cell-based; conditions: for pIC50: MCF7, 72 h
How it was run: as §3, with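 “Cancer lines grown in RPMI 1640 with 10% heat-inactivated FBS, 37 °C, 5% CO2. Cells” for “Cells”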

[7] = tested on: MCF7; assay: Selectivity index, ratio of IC50 for mouse NIH/3T3 cells to IC50 for human MCF7 cells; assay type: functional; how it was run: as §1
[8] = tested on: A-375; assay: Cytotoxicity against human A375 cells after 72 hrs by MTT assay; assay type: functional, cell-based; conditions: for pIC50: A-375, 72 h
How it was run: as §3, with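 “Cancer lines grown in RPMI 1640 with 10% heat-inactivated FBS, 37 °C, 5% CO2. Cells” for “Cells”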

[9] = tested on: Bcap37; assay: Cytotoxicity against human Bcap37 cells after 72 hrs by MTT assay; assay type: functional, cell-based; conditions: for pIC50: Bcap37, 72 h
How it was run: as §3, with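 “Cancer lines grown in RPMI 1640 with 10% heat-inactivated FBS, 37 °C, 5% CO2. Cells” for “Cells”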

[10] = tested on: MGC-803; assay: Cytotoxicity against human MGC803 cells after 72 hrs by MTT assay; assay type: functional, cell-based; conditions: for pIC50: MGC-803, 72 h
How it was run: as §3, with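 “Cancer lines grown in RPMI 1640 with 10% heat-inactivated FBS, 37 °C, 5% CO2. Cells” for “Cells”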

[11] = tested on: MGC-803; assay: Selectivity index, ratio of IC50 for mouse NIH/3T3 cells to IC50 for human MGC803 cells; assay type: functional; how it was run: as §1
[12] = tested on: MGC-803; assay: Induction of apoptosis in human MGC803 cells assessed as DNA fragmentation at 10 uM after 48 hrs by TUNEL assay; assay type: functional, cell-based
How it was run: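 MGC-803 cells seeded at 5×10^4 cells/mL in 6-well plates; medium replaced with fresh medium plus 10% FBS and compound (10 µM, 48 h), DMSO negative control. Fixed in 4% paraformaldehyde 40 min, permeabilized 2 min on ice, peroxidase quenched (0.3% H2O2/methanol, 20 min RT), TdT/biotin-dUTP 60 min 37 °C, streptavidin-HRP 30 min, then DAB. Brown precipitate under light microscopy scored apoptotic.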

[13] = tested on: MGC-803; assay: Induction of apoptosis in human MGC803 cells assessed as appearance of compact condensed and crescent shaped cells at 10 uM after 48 hrs by Hoechst 33258 staining-based fluorescence microscopic analysis; assay type: functional, cell-based
How it was run: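 MGC-803 cells seeded at 5×10^4 cells/mL in 6-well plates; medium replaced with fresh medium plus 10% FBS and compound (10 µM, 48 h), DMSO negative control. Cells washed, fixed in 4% paraformaldehyde 10 min, stained with Hoechst 33258 for 5 min, washed, then nuclear morphology viewed by fluorescence microscopy (excitation 350 nm, emission 460 nm).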

With `C=C(C)[C@@H]1CC[C@]2(C(=O)OCCN3CCN(C(=O)c4ccccc4C)CC3)CC[C@]3(C)[C@H](CC[C@@H]4[C@@]5(C)CCC(=O)C(C)(C)[C@@H]5CC[C@]43C)[C@@H]12` the “Ratio IC50” value [1] was 2.43, the “Ratio IC50” value [2] was 4.69 and the “Ratio IC50” value [3] was 3.3. For the same compound, the pIC50 [4] was 5.06, the Activity [5] was “Dose-dependent effect” and the Activity [6] was “Dose-dependent effect”. The pIC50 [6] was 5.27, the “Ratio IC50” value [7] was 3.91 and the Activity [8] was “Dose-dependent effect”. The pIC50 [8] was 5.35, the Activity [9] was “Dose-dependent effect” and the pIC50 [9] was 5.19. For the same compound, the Activity [10] was “Dose-dependent effect”, the pIC50 [10] was 5.35 and the “Ratio IC50” value [11] was 4.69.

For `C=C(C)[C@@H]1CC[C@]2(C(=O)OCCCCN3CCCC3)CC[C@]3(C)[C@H](CC[C@@H]4[C@@]5(C)CCC(=O)C(C)(C)[C@@H]5CC[C@]43C)[C@@H]12`, the “Ratio IC50” value [1] was 4.28, the “Ratio IC50” value [2] was 3.38 and the “Ratio IC50” value [3] was 6.11. For the same compound, the pIC50 [4] was 5.17, the Activity [5] was “Dose-dependent effect” and the Activity [6] was “Dose-dependent effect”. For the same compound, the pIC50 [6] was 5.27, the “Ratio IC50” value [7] was 5.31 and the Activity [8] was “Dose-dependent effect”. The pIC50 [8] was 5.07, the Activity [9] was “Dose-dependent effect” and the pIC50 [9] was 5.33. For the same compound, the Activity [10] was “Dose-dependent effect”, the pIC50 [10] was 5.40 and the “Ratio IC50” value [11] was 7.18.

For `C=C(C)[C@@H]1CC[C@]2(C(=O)OCCCCN(CC)CC)CC[C@]3(C)[C@H](CC[C@@H]4[C@@]5(C)CCC(=O)C(C)(C)[C@@H]5CC[C@]43C)[C@@H]12`, the “Ratio IC50” value [1] was 5.32, the “Ratio IC50” value [2] was 2.54 and the “Ratio IC50” value [3] was 4.5. For the same compound, the pIC50 [4] was 5.36, the Activity [5] was “Dose-dependent effect” and the Activity [6] was “Dose-dependent effect”. The pIC50 [6] was 5.10, the “Ratio IC50” value [7] was 2.96 and the Activity [8] was “Dose-dependent effect”. For the same compound, the pIC50 [8] was 5.04, the Activity [9] was “Dose-dependent effect” and the pIC50 [9] was 5.28. The Activity [10] was “Dose-dependent effect”, the pIC50 [10] was 5.42 and the “Ratio IC50” value [11] was 6.15.

For `CC[C@@]1(O)C(=O)OCc2c1cc1n(c2=O)Cc2cc3cc(O)ccc3nc2-1` [HYDROXYCAMPTOTHECIN], the pIC50 [4] was 4.46, the Activity [5] was “Dose-dependent effect” and the Activity [12] was “Active”. The pIC50 [6] was 4.32, the Activity [8] was “Dose-dependent effect” and the pIC50 [8] was 4.56. The Activity [9] was “Dose-dependent effect”, the pIC50 [9] was 4.55 and the Activity [10] was “Dose-dependent effect”. For the same compound, the pIC50 [10] was 4.54 and the Activity [13] was “Active”.

For `C=C(C)[C@@H]1CC[C@]2(C(=O)OCCN3CCN(C(=O)c4ccccc4)CC3)CC[C@]3(C)[C@H](CC[C@@H]4[C@@]5(C)CCC(=O)C(C)(C)[C@@H]5CC[C@]43C)[C@@H]12`, the “Ratio IC50” value [1] was 9.85, the “Ratio IC50” value [2] was 6.41 and the “Ratio IC50” value [3] was 5.46. The pIC50 [4] was 5.39, the Activity [5] was “Dose-dependent effect” and the Activity [6] was “Dose-dependent effect”. For the same compound, the pIC50 [6] was 5.33, the “Ratio IC50” value [7] was 8.6 and the Activity [8] was “Dose-dependent effect”. For the same compound, the pIC50 [8] was 5.20, the Activity [9] was “Dose-dependent effect” and the pIC50 [9] was 5.13. The Activity [10] was “Dose-dependent effect”, the pIC50 [10] was 5.28 and the “Ratio IC50” value [11] was 7.62.

For `C=C(C)[C@@H]1CC[C@]2(C(=O)OCCN3CCN(C(=O)c4ccc(F)c(F)c4)CC3)CC[C@]3(C)[C@H](CC[C@@H]4[C@@]5(C)CCC(=O)C(C)(C)[C@@H]5CC[C@]43C)[C@@H]12`, the “Ratio IC50” value [1] was 4.02, the “Ratio IC50” value [2] was 2.57 and the “Ratio IC50” value [3] was 4.74. The pIC50 [4] was 5.34, the Activity [5] was “Dose-dependent effect” and the Activity [6] was “Dose-dependent effect”. The pIC50 [6] was 5.43, the “Ratio IC50” value [7] was 5 and the Activity [8] was “Dose-dependent effect”. The pIC50 [8] was 5.14, the Activity [9] was “Dose-dependent effect” and the pIC50 [9] was 5.41. The Activity [10] was “Dose-dependent effect”, the pIC50 [10] was 5.36 and the “Ratio IC50” value [11] was 4.2.

With `C=C(C)[C@@H]1CC[C@]2(C(=O)OCCCN3CCCCC3)CC[C@]3(C)[C@H](CC[C@@H]4[C@@]5(C)CCC(=O)C(C)(C)[C@@H]5CC[C@]43C)[C@@H]12` the pIC50 [4] was 5.24, the Activity [5] was “Dose-dependent effect” and the Activity [6] was “Dose-dependent effect”. For the same compound, the pIC50 [6] was 5.18, the Activity [8] was “Dose-dependent effect” and the pIC50 [8] was 5.02. For the same compound, the Activity [9] was “Dose-dependent effect”, the pIC50 [9] was 5.02 and the Activity [10] was “Dose-dependent effect”. The pIC50 [10] was 5.20.

For `C=C(C)[C@@H]1CC[C@]2(C(=O)OCCN3CCCCC3)CC[C@]3(C)[C@H](CC[C@@H]4[C@@]5(C)CCC(=O)C(C)(C)[C@@H]5CC[C@]43C)[C@@H]12`, the pIC50 [4] was 4.73, the Activity [5] was “Dose-dependent effect” and the Activity [6] was “Dose-dependent effect”. The pIC50 [6] was 4.80, the Activity [8] was “Dose-dependent effect” and the pIC50 [8] was 4.77. The Activity [9] was “Dose-dependent effect”, the pIC50 [9] was 4.77 and the Activity [10] was “Dose-dependent effect”. The pIC50 [10] was 4.90.

In the case of `C=C(C)[C@@H]1CC[C@]2(C(=O)OCCN3CCN(C(=O)c4c(F)cccc4Cl)CC3)CC[C@]3(C)[C@H](CC[C@@H]4[C@@]5(C)CCC(=O)C(C)(C)[C@@H]5CC[C@]43C)[C@@H]12`, the pIC50 [4] was 5.03, the Activity [5] was “Dose-dependent effect” and the Activity [6] was “Dose-dependent effect”. The pIC50 [6] was 5.09, the Activity [8] was “Dose-dependent effect” and the pIC50 [8] was 5.08. For the same compound, the Activity [9] was “Dose-dependent effect”, the pIC50 [9] was 5.12 and the Activity [10] was “Dose-dependent effect”. The pIC50 [10] was 5.28.
